Measured values from ChEMBL document CHEMBL1932913, “Synthesis and antitumor evaluation of some new 1,3,4-oxadiazole-based heterocycles” (Eur J Med Chem, 2012).
In brackets after ≈: the same amount, converted by molar mass. Activity calls are given as the source filed them. The calls are words filed in the database; no cut-off is given here.

What was measured:
[1] = tested on: HepG2; assay: Cytotoxicity against human HepG2 cells after 96 hrs by MTT assay; assay type: functional, cell-based; conditions: HepG2, 96 h
Summary of the method: (§1)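 Cells from ATCC, batch cultured 10 d, seeded at 10 × 10³ cells/well in RPMI-1640 with fetal bovine serum, attached 24 h at 37 °C, 5% CO₂. Serum-free medium, then test samples at final 1000, 500, 200, 100, 50, 20, 10 (DMSO ≤1% v/v); 96 h incubation. Formazan read-out against untreated controls; 5-fluorouracil positive control; IC50 from dose–response curve.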

[2] = tested on: WI-38; assay: Cytotoxicity against human WI38 cells after 96 hrs by MTT assay; assay type: cell-based; conditions: WI-38, 96 h; summary of the method: as §1
[3] = tested on: MCF7; assay: Cytotoxicity against human MCF7 cells after 96 hrs by MTT assay; assay type: functional, cell-based; conditions: MCF7, 96 h; summary of the method: as §1
[4] = tested on: Vero; assay: Cytotoxicity against african green monkey Vero cells after 96 hrs by MTT assay; assay type: cell-based; conditions: Chlorocebus sabaeus; summary of the method: as §1
[5] = tested on: Nucleic Acid; assay: Protection against bleomycin-iron complex-induced DNA damage using EDTA after 1 hr by thiobarbituric acid method; assay type: nucleic-acid assay
Summary of the method: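 Bleomycin DNA-damage assay, 1.0 ml final: DNA 0.2 mg/ml, bleomycin 0.05 mg/ml, FeCl₃ 0.025 mM, MgCl₂ 5 mM, KH₂PO₄–KOH pH 7.0 30 mM, sample 0.1 mg/ml in MeOH (ascorbic acid 0.24 mM reference). 37 °C for 1 h; stopped with EDTA; TBA plus HCl, 80 °C 15 min; absorbance read. Three experiments, mean ± S.E.M.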

Row | SMILES | IC50 [1] | IC50 [2] | IC50 [3] | IC50 [4] | Activity [5]
1 | NC1=Nn2c(nnc2NC(=O)c2ccccc2)C1 | 65.6 µg/mL (≈ 271 µM) | 65 µg/mL (≈ 268 µM) | 66.8 µg/mL (≈ 276 µM) | 69.8 µg/mL (≈ 288 µM) | –
2 | Nc1n[nH]c(Nc2ccccc2)c1-c1nnc(NC(=O)c2ccccc2)o1 | 33.7 µg/mL (≈ 93.3 µM) | 38.4 µg/mL (≈ 106 µM) | 38.3 µg/mL (≈ 106 µM) | 36.3 µg/mL (≈ 100 µM) | –
3 | Cc1c(/C=c2/c(=O)s/c(=C(\C#N)c3nnc(NC(=O)c4ccccc4)o3)n2-c2ccccc2)c(=O)n(-c2ccccc2)n1C | 146 µg/mL (≈ 242 µM) | 175 µg/mL (≈ 291 µM) | 167 µg/mL (≈ 277 µM) | 170 µg/mL (≈ 282 µM) | –
4 | O=c1[nH]cc(F)c(=O)[nH]1 [FLUOROURACIL] | – | 3.2 µg/mL (≈ 24.6 µM) | – | – | –
5 | Nc1c(C(=O)c2ccccc2)sc(Nc2ccccc2)c1-c1nnc(NC(=O)c2ccccc2)o1 | 90.7 µg/mL (≈ 188 µM) | 89.6 µg/mL (≈ 186 µM) | 100 µg/mL (≈ 209 µM) | 101 µg/mL (≈ 209 µM) | –
6 | N#C/C(=C(\S)Nc1ccccc1)c1nnc(NC(=O)c2ccccc2)o1 | 100 µg/mL (≈ 276 µM) | 84.6 µg/mL (≈ 233 µM) | 77.5 µg/mL (≈ 213 µM) | 82.4 µg/mL (≈ 227 µM) | –
7 | O=C(Nc1nnc(-c2nc3c(ccc4ccccc43)oc2=O)o1)c1ccccc1 | 190 µg/mL (≈ 494 µM) | 181 µg/mL (≈ 470 µM) | 222 µg/mL (≈ 577 µM) | 189 µg/mL (≈ 492 µM) | –
8 | Nc1nn(-c2ccccc2)c(Nc2ccccc2)c1-c1nnc(NC(=O)c2ccccc2)o1 | 98.7 µg/mL (≈ 226 µM) | 90.5 µg/mL (≈ 207 µM) | 99.1 µg/mL (≈ 227 µM) | 98.8 µg/mL (≈ 226 µM) | –
9 | O=C(Nc1nnc(-c2cc3ccccc3oc2=O)o1)c1ccccc1 | 35.6 µg/mL (≈ 107 µM) | 35.8 µg/mL (≈ 107 µM) | 32.6 µg/mL (≈ 97.8 µM) | 34.5 µg/mL (≈ 104 µM) | –
10 | N#C/C(=C/c1cn(-c2ccccc2)nc1-c1ccccc1)c1nnc(NC(=O)c2ccccc2)o1 | 38.1 µg/mL (≈ 83.1 µM) | 24.1 µg/mL (≈ 52.6 µM) | 37.4 µg/mL (≈ 81.6 µM) | 39.6 µg/mL (≈ 86.4 µM) | –
11 | N#CCc1nnc(NC(=O)c2ccccc2)o1 | 21.2 µg/mL (≈ 92.9 µM) | 24.4 µg/mL (≈ 107 µM) | 39.2 µg/mL (≈ 172 µM) | 30.3 µg/mL (≈ 133 µM) | Active
12 | O=C(Nc1nnc(-c2nc3ccc4ccccc4c3oc2=O)o1)c1ccccc1 | 111 µg/mL (≈ 290 µM) | 90.9 µg/mL (≈ 237 µM) | 96.9 µg/mL (≈ 252 µM) | 95.4 µg/mL (≈ 248 µM) | –
13 | N#C/C(=C1\SC(=O)CN1c1ccccc1)c1nnc(NC(=O)c2ccccc2)o1 | 51.2 µg/mL (≈ 127 µM) | 52.4 µg/mL (≈ 130 µM) | 69.2 µg/mL (≈ 172 µM) | 50.3 µg/mL (≈ 125 µM) | –
14 | CC(=O)c1sc(Nc2ccccc2)c(-c2nnc(NC(=O)c3ccccc3)o2)c1N | 70.2 µg/mL (≈ 167 µM) | 84.6 µg/mL (≈ 202 µM) | 75.5 µg/mL (≈ 180 µM) | 76.4 µg/mL (≈ 182 µM) | –
15 | N#C/C(c1nnc(NC(=O)c2ccccc2)o1)=c1\sc(=O)/c(=C/c2cn(-c3ccccc3)nc2-c2ccccc2)n1-c1ccccc1 | 250 µg/mL (≈ 395 µM) | 340 µg/mL (≈ 537 µM) | 411 µg/mL (≈ 648 µM) | 257 µg/mL (≈ 405 µM) | –
16 | CC1=CS/C(=C(\C#N)c2nnc(NC(=O)c3ccccc3)o2)N1c1ccccc1 | 12.4 µg/mL (≈ 30.9 µM) | 17.3 µg/mL (≈ 43.1 µM) | 25.8 µg/mL (≈ 64.3 µM) | 15.8 µg/mL (≈ 39.4 µM) | Active
17 | CS/C(Nc1ccccc1)=C(\C#N)c1nnc(NC(=O)c2ccccc2)o1 | 125 µg/mL (≈ 332 µM) | 98.7 µg/mL (≈ 262 µM) | 107 µg/mL (≈ 284 µM) | 132 µg/mL (≈ 351 µM) | –
18 | COc1ccc(/C=C(/C#N)c2nnc(NC(=O)c3ccccc3)o2)cc1 | 69.5 µg/mL (≈ 201 µM) | 71.2 µg/mL (≈ 206 µM) | 49.9 µg/mL (≈ 144 µM) | 95.6 µg/mL (≈ 276 µM) | –
